Assay results taken from ChEMBL document CHEMBL4007422 (J Med Chem, 2017).
pIC50, pKi: −log10 of the molar value.

Key:
[1] = Protein binding in human plasma at 1 uM after 6 hrs by LC-MS/MS based rapid equilibrium dialysis method; assay type: ADME, cell-free; conditions: read-out: PPB (converted)
Outline: (§1)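 Plasma protein binding in rat, dog and human plasma determined by equilibrium dialysis.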

D(3) dopamine receptor = D(3) dopamine receptor (Rattus norvegicus, UniProt P19020); assay: Displacement of [3H] 7-OH DPAT from recombinant rat dopamine D3 receptor expressed in CHO cells after 60 mins; assay type: cell-based
D(3) dopamine receptor, sequence (P19020 whole entry): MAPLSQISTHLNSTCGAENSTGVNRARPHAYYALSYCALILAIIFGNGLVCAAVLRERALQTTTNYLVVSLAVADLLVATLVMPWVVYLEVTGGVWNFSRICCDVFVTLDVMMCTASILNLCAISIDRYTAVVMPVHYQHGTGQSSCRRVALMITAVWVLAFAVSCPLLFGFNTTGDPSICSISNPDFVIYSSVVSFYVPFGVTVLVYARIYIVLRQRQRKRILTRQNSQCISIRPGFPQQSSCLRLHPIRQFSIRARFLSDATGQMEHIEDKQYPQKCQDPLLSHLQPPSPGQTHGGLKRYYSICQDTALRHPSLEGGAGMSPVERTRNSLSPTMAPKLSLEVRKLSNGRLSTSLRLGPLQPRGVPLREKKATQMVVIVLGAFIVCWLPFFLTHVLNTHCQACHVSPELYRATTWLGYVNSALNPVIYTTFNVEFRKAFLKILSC

[2] = Half life in Wistar rat at 10 mg/kg, iv by LC-MS/MS analysis; assay type: ADME, organism-based; conditions: in vivo
[3] = Protein binding in dog plasma at 1 uM after 6 hrs by LC-MS/MS based rapid equilibrium dialysis method; assay type: ADME, cell-free, Canis lupus familiaris; conditions: read-out: PPB (converted); outline: as §1
Cytochrome P450 2C9 = Cytochrome P450 2C9 (Homo sapiens, UniProt P11712); assay: Inhibition of CYP2C9 in human liver microsomes in presence of NADPH by LC-MS/MS analysis; assay type: ADME
Cytochrome P450 2C9, sequence (P11712 whole entry, canonical isoform): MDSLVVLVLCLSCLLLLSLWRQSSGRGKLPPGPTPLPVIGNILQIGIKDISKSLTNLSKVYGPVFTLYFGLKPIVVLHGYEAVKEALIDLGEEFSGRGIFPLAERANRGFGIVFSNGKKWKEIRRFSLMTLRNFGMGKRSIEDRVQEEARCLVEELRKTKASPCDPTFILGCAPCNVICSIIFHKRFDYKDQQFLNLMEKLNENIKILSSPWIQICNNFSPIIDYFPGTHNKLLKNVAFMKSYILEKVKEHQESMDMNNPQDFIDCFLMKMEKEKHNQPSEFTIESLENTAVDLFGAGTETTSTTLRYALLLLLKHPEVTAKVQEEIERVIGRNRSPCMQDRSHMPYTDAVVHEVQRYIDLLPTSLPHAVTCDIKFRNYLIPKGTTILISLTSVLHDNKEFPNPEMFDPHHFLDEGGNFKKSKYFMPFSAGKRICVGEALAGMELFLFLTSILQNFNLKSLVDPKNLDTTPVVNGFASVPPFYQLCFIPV
Outline: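 Pooled human liver microsomes. IC50 determined from isoform-specific marker activities for CYP1A2, 2A6, 2B6, 2C8, 2C9, 2C19 (mephenytoin hydroxylation) and 2E1.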

[4] = Terminal half life in Beagle dog at 10 mg/kg, po; assay type: ADME, organism-based, Canis lupus familiaris; conditions: in vivo, read-out: beta t1/2 (converted)
Outline: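 Beagle dogs received 10 mg/kg p.o. and 3 mg/kg i.v. in a pharmacokinetic study. From plasma exposure the authors derived AUC0-t, terminal half-life, intravenous clearance, volume of distribution and absolute oral bioavailability.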

[5] = target: Alpha-2A adrenergic receptor (Homo sapiens) (UniProt P08913); conditions: 1 uM
Alpha-2A adrenergic receptor (Homo sapiens), sequence (P08913 whole entry): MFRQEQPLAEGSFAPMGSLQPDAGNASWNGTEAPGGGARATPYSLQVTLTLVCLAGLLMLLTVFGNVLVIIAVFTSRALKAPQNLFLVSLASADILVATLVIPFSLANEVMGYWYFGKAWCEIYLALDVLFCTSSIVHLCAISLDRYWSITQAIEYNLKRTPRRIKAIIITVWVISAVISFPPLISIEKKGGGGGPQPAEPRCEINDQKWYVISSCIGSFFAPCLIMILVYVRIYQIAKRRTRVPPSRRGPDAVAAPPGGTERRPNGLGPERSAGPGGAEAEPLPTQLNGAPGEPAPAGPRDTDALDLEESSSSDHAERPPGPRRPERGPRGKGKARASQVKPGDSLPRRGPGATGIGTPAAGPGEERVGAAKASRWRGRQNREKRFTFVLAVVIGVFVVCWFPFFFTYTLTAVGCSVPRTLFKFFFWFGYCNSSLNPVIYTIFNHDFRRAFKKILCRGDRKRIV

Cytochrome P450 3A4 = Cytochrome P450 3A4 (Homo sapiens, UniProt P08684)
Cytochrome P450 3A4, sequence (P08684 whole entry): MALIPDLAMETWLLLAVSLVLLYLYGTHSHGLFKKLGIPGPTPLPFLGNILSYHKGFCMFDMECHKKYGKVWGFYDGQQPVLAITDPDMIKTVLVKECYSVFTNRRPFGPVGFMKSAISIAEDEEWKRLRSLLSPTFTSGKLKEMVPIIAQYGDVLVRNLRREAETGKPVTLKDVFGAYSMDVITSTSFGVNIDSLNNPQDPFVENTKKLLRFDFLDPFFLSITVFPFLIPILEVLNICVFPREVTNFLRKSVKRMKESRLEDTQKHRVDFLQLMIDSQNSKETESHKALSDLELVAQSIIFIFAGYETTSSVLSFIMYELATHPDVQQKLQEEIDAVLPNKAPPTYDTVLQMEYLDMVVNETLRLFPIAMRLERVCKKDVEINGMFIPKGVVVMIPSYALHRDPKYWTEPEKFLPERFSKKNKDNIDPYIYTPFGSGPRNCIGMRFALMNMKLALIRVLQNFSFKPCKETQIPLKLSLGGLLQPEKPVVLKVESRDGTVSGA

COc1ccc2c(c1)c(CN1CCN(C)CC1)cn2S(=O)(=O)c1ccccc1Br.CS(=O)(=O)O.O
fraction unbound at 6 h, 1 µM [1]: 0.02
pKi (D(3) dopamine receptor): 6.21
half-life [2]: 0.95 h
fraction unbound at 6 h, 1 µM [3]: 0.014
pIC50 (Cytochrome P450 2C9): < 5.00
half-life [4]: 3.5 h
inhibition [5]: > 50%
pIC50 (Cytochrome P450 3A4): 5.82
